High-throughput results deposited in PubChem by The Scripps Research Institute Molecular Screening Center.
Compounds with a hit are over-represented: about 1% of the library has one in this group of screens.
proCasp3 act = activates human procaspase-3; P42574; recombinant procaspase-3 D3A, Ac-DEVD-pNA absorbance 405 nm; activation, % at 8.5 µM; 330,000 compounds, 0.11% hits; AID 463141;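 active = activation above the mean of all tested compounds plus 3 SD, cut at about 21% in these data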;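 also: 0% = DMSO alone and 100% = DMSO wells spiked with extra 5 µM PC-3 D3A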
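Assay system – Procaspase-3 D3A mutant · Benchmarks – DMSO low control, extra-enzyme high control · Technique – 405 nm absorbance of p-nitroaniline, reads at 0 and 120 min · Doses – 8.5 µM nominal · Measure – % activation between DMSO and enzyme-spiked controls · Also added – Ac-DEVD-pNA chromogenic peptide substrate · Schedule – 1 h compound preincubation, 2 h substrate hydrolysis at 25 °C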
PME-1 inh = blocks human protein phosphatase methylesterase 1 | inhibition, % at 5.9 µM | Q9Y570 | recombinant PME-1, FP-Rh probe fluorescence polarization | 320,000 compounds, 0.53% hits;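 active = inhibition above the campaign mean of all compounds plus 3 SD, cut at about 26% in these data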;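 also: competitive labeling of PME-1 active site by serine hydrolase directed probe; 0% = PME-1 with DMSO and 100% = wells lacking PME-1 enzyme; inhibitors block probe labeling so polarization falls and inhibition rises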
Target sequence (Q9Y570 whole entry, looked up): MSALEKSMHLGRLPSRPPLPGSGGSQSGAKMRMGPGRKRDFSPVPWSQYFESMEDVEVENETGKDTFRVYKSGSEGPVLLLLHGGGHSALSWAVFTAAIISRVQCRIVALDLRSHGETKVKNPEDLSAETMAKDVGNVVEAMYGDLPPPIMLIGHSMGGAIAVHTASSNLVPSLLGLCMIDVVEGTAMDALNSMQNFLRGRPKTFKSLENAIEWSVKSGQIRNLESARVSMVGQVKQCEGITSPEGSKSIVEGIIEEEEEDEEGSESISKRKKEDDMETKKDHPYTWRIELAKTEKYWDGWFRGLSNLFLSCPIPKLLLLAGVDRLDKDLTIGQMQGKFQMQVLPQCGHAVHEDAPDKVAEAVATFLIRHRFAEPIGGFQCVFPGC
LYPLA2 inh = LYPLA2 (human) inhibition in PME1 counter-screen. recombinant LYPLA2, FP-Rh probe fluorescence polarization. inhibition, % at 5.9 µM. 320,000 compounds, 0.38% hits. AID 2177;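 active = inhibition above the screen-wide mean plus 3 SD, limit set per campaign, cut at about 26% in these data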;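 also: 0% = LYPLA2 with DMSO and 100% = wells lacking LYPLA2 enzyme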
Target sequence (O95372 whole entry, looked up): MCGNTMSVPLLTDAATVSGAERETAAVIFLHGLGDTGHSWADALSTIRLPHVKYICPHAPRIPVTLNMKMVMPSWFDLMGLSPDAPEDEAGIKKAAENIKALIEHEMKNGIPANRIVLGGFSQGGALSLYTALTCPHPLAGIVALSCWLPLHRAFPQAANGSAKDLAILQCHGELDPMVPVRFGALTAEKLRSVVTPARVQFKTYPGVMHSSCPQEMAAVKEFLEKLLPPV
LYPLA1 inh = LYPLA1 (human) inhibition in PME1 counter-screen | 320,000 compounds, 0.16% hits | recombinant LYPLA1, FP-Rh probe fluorescence polarization | inhibition, % at 5.9 µM | O75608;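 active = inhibition above the mean of all tested compounds plus 3 SD, set per campaign, cut at about 14% in these data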;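 also: inhibitors block serine hydrolase probe labeling of LYPLA1 so polarization falls; 0% = enzyme with DMSO and 100% = wells lacking LYPLA1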
Fam108B inh = blocks mouse Fam108B hydrolase in RBBP9 counter-screen; AID 1947; 300,000 compounds, 0.33% hits; inhibition, % at 9.51 µM; recombinant Fam108B, FP-Rh probe fluorescence polarization;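 active = inhibition above the screen mean inhibition plus 3 SD, computed separately per campaign, cut at about 18% in these data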;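 also: inhibitors lower polarization as less probe binds the enzyme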
proCasp7 act = activates human procaspase-7, counter-screen for procaspase-3 activators. activation, % at 8.5 µM. 330,000 compounds, 0.093% hits. P55210. recombinant procaspase-7, Ac-DEVD-pNA absorbance 405 nm; D23A/D198A/D206A triple mutant, cannot self-cleave; scale: DMSO 0, 5 µM enzyme 100. AID 463210;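 active = percent activation above the screen-wide mean plus 3 SD, cut at about 25% in these data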
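Assay system: Uncleavable procaspase-7 mutant enzyme / Input: 2 µM procaspase-7 mutant as dispensed / Dosing: single nominal 8.5 µM compound dose, 0.8% DMSO final / Timing: 1 h enzyme–compound preincubation and 2 h substrate reaction, both 25 °C / Detection: p-Nitroaniline absorbance at 405 nm, read at 0 and 120 min / Replication: singlicate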
Fam108b confirm = confirmation of mouse Fam108b serine hydrolase inhibitors | shares compounds with Fam108B inh | recombinant Fam108b, FP-Rh probe fluorescence polarization | inhibition, % at 9.51 µM | 930 compounds, 44% hits | AID 1978;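 active = inhibition above a limit from the primary screen, the mean over all compounds plus 3 SD, cut at about 19% in these data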;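 also: 0% = median of active Fam108b wells and 100% = catalytically dead S170A mutant; inhibitors free the probe so polarization falls as inhibition rises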
Numbers without * were called inactive; . = no result shown.

SMILES	proCasp3 act	PME-1 inh	LYPLA2 inh	LYPLA1 inh	Fam108B inh	proCasp7 act	others
S=C(NCc1ccccc1)NCc1cccc(CNC(=S)NCc2ccccc2)c1	4.1	34.7*	-0.4	1.8	35.6*	3.4	Fam108b confirm=24.9*
Fc1cc(F)c2nc(Nc3nc4cc5c(cc4s3)OCO5)sc2c1	-30.7	48.6*	-16.9	-13.4	13.2	-65.2
O=C(Nc1ccc(Cl)c(Cl)c1)Nc1ccccc1O	-3.0	17.6	-2.8	-18.1	19.7*	-12.7	Fam108b confirm=-7.0
Cc1ccc(S(=O)(=O)/N=C2/C=C(Sc3ncn[nH]3)C(=O)c3ccccc32)c(C)c1	-28.8	35.7*	31.0*	0.6	60.1*	-19.6	Fam108b confirm=33.6*
Cc1ccc(NC(=O)CN2C(=O)S/C(=C/c3ccncc3)C2=O)cc1	2.2	0.7	8.3	1.9	4.0	-4.6
COc1cc(NS(=O)(=O)c2ccc(C)cc2)c2ncccc2c1	-10.0	6.0	-4.0	-5.1	-2.2	-14.3
COc1cc2c(cc1OC)C(C)N(C(=O)c1cc3c(s1)-c1c(C)cccc1OC3)CC2 (stereo not given)	9.0	-11.2	-2.4	-7.5	-2.3	21.6
O=C(O)c1cc(O)c2c(c1)[C@H]([C@H]1c3cc(C(=O)O)cc(O)c3C(=O)c3c(O[C@@H]4O[C@H](CO)[C@@H](O)[C@H](O)[C@H]4O)cccc31)c1cccc(OC3O[C@H](CO)[C@@H](O)[C@H](O)[C@H]3O)c1C2=O (stereo not given in full)	-9.4	71.1*	75.0*	10.4	96.5*	-2.1
O=C(O)c1ccc(N/N=C/c2ccc(-c3ccc(Cl)cc3Cl)o2)cc1	-30.1	64.0*	10.1	11.2	28.4*	-53.1	Fam108b confirm=22.8*
Cc1cccc2cc(C#N)c(SCC(=O)Nc3ccccc3N3CCOCC3)nc12	-4.9	-2.1	-10.2	-2.4	-15.8	1.3
C/C(=C\c1ccccc1)C1Nc2cccc3cccc(c23)N1	2.7	9.8	1.0	-7.1	.	-12.0
Cc1ccc(C(=O)Nc2nnc(CC(=O)N/N=C/c3ccncc3)s2)cc1	-2.4	-5.3	-10.7	-10.6	-5.9	3.8
CN(/N=C\c1ccc(O)c(O)c1)c1nc(-c2ccccc2)cc(-c2ccccc2)n1	-2.6	21.9	-7.2	-14.5	21.4*	2.1
CNC(=O)c1cc(Oc2ccc(NC(=O)Nc3ccc(Cl)c(C(F)(F)F)c3)cc2)ccn1	-0.4	-151.5	-116.5	-69.2	.	4.3
COc1ccccc1NCc1nnc(-c2ccccc2)o1	3.2	6.3	-1.3	0.2	2.6	-1.1
CC1CCCN(S(=O)(=O)c2ccc(C(=O)Nc3nnc(-c4ccco4)o3)cc2)C1 (stereo not given)	-1.0	-4.5	-3.0	-7.8	-6.2	-10.8
COc1ccc2ccc3c(c2c1)N=C[C@]1(O3)N(C)c2ccccc2C1(C)C	-8.1	44.6*	-9.4	-6.5	-0.7	-14.5
Nc1c(Cl)cc(-c2[nH]c3cc(C(=O)NCCO)ccc3c(=O)c2O)cc1Cl	-11.5	41.5*	-26.2	-20.7	28.6*	-8.5	Fam108b confirm=17.9
O=C(O)CCNc1cc(N2CCN(C(=O)c3ccco3)CC2)c2noc3c2c1C(=O)c1ccccc1-3	-4.7	-8.8	0.4	3.1	38.3*	-9.2	Fam108b confirm=11.0
CCCCC1=CC2=CC(=O)C(C)(OC(=O)c3cnc4ccccc4n3)C(=O)C2=CO1 (stereo not given)	-3.0	30.7*	25.4	23.1*	18.9*	0.6
O=C1CCCC(O)=C1N=Nc1ccc(C(=O)O)cc1	0.8	-18.2	1.2	-1.2	24.5*	0.0	Fam108b confirm=19.7*
CCCC(=O)NC(c1cccs1)c1cc([N+](=O)[O-])c2cccnc2c1O (stereo not given)	-17.2	10.5	2.9	-5.3	3.7	-33.5
Cc1cc(C(=O)O)ccc1-n1c(C)ccc1C	-5.2	-17.9	-2.6	0.8	24.4*	-8.0	Fam108b confirm=14.2
O=c1[nH]c(Nc2ccccc2Cl)cc2ccccc12	-1.8	10.1	2.8	-0.6	2.2	-3.9
Oc1c(Br)cc(/C=N/n2c(-c3ccccc3)n[nH]c2=S)c(Br)c1O	-2.4	-7.9	6.2	-8.3	34.4*	-21.0	Fam108b confirm=41.2*
SMILES	proCasp3 act	PME-1 inh	LYPLA2 inh	LYPLA1 inh	Fam108B inh	proCasp7 act	others
O=C(c1ccc(S(=O)(=O)N2CCCC2)cc1)N1CCCCCC1	-6.0	7.2	2.9	-0.6	2.0	-4.3
COc1ccccc1NC(=O)CCCCCN1C(=O)c2cccc([N+](=O)[O-])c2C1=O	7.5	-0.3	-2.6	-2.0	0.0	3.0
CCOC(=O)c1ccc(N2CCN(c3ccc(F)cc3)CC2)c(NC(=O)Nc2cccc(OC)c2)c1	-5.2	17.4	-18.8	-5.9	36.4*	6.3	Fam108b confirm=-7.3
Cc1ccc(NC(=O)CCc2ccc(C)o2)cc1	1.1	6.3	-4.2	1.1	-0.1	12.0
Nc1n[nH]c(C2CC2)c1N=Nc1ccc(Cl)c(Cl)c1	-2.7	30.8*	-9.9	-1.2	5.4	-6.9
CC(=O)N1N=C(c2ccc(Cl)cc2)CC1c1ccco1 (stereo not given)	1.7	-1.7	4.8	0.1	2.2	6.7
Cc1cccc2c(N=Nc3ccc(S(=O)(=O)Nc4cccc(Cl)c4)cc3[N+](=O)[O-])c(O)[nH]c12	0.6	31.6*	-21.8	-26.1	36.1*	-1.4	Fam108b confirm=27.7*
CC(OC(=O)c1ccc2ncsc2c1)C(=O)N(C)C1CCCCC1 (stereo not given)	-6.7	1.8	0.3	-1.5	.	-10.5
CCOC(=O)Cn1c(=NC(=O)c2ccc([N+](=O)[O-])s2)sc2ccccc21	-2.2	-1.8	-0.2	-1.8	-0.1	-2.9
C#CCOCCOCCOCCNc1nc(N2CCN(C(=O)CCCCCCCCCCNC(=O)[C@H]([C@@H](C)CC)n3cc(CCCCN=C(N)N)nn3)CC2)nc(N2CCN(C(=O)CCCCCCCCCCNC(=O)[C@H]([C@@H](C)CC)n3cc(CCCCN=C(N)N)nn3)CC2)n1	-10.8	-11.8	32.7*	-2.5	-23.4	-5.5
COc1cc(OC)c2cc(C(=O)N/N=C/c3cccc(OC)c3O)[nH]c2c1	-13.0	43.7*	1.8	-4.8	22.5*	-6.9	Fam108b confirm=22.2*
Cc1noc(C)c1C(=O)OC(C)C(=O)Nc1ccc(S(=O)(=O)NC(C)C)cc1 (stereo not given)	2.7	0.6	4.2	-0.1	5.5	11.0
COc1ccc(NC(=O)CSc2nc3nc(-c4cccs4)cc(C(F)(F)F)c3c(=O)[nH]2)c(OC)c1	5.5	45.7*	-5.5	-7.9	-1.1	4.6
CCNC(=O)NC(=O)C(C)OC(=O)[C@H](C)NS(=O)(=O)c1c(C)c(C)cc(C)c1C (stereo not given in full)	4.1	-3.0	-3.9	0.6	3.6	8.4
COc1ccc(N2CCN(CC(O)COc3ccccc3[N+](=O)[O-])CC2)cc1 (stereo not given)	5.7	1.7	7.0	-1.0	4.2	-5.2
CC(C)CCN1C(=O)c2ccc(C(=O)NCc3ccccn3)cc2C1=O	-7.2	5.5	7.2	8.1	-3.3	2.7
CCN(CC)C(=O)CSc1nc2ccccc2c(=O)n1-c1cccc(OC)c1	2.7	7.0	-4.9	-1.9	-4.6	-10.1
